The test system of test [1] is MT2. Description: Antiviral potency evaluated by measuring accumulation of viral RNA transcripts 3 days after infection of MT-2 cells with HIV-1 RF. To be noted: Homo sapiens, MT2, 72 h. In kind it is functional.
Test [2] deals with Human immunodeficiency virus type 1 protease (Human immunodeficiency virus 1, UniProt Q72874). Description: Inhibitory activity against HIV protease. The essentials: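 Ki for HIV protease, measured by cleavage of a fluorescent substrate with HPLC analysis, following the earlier method.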

For orientation: IC90 means the concentration needed for an effect of 90%. What is called Ki is the equilibrium dissociation constant of an inhibitor or competing ligand from its target. As for `NC(=O)c1cc(CN2C(=O)N(Cc3ccc4[nH]ncc4c3)[C@H](Cc3ccccc3)[C@H](O)[C@@H](O)[C@H]2Cc2ccccc2)ccc1F`, in test [1], the IC90 is 14 nM. This compound also had a Ki in test [2] of 0.018 nM.

For the compound `O=C(Nc1nc2ccccc2[nH]1)c1cccc(CN2C(=O)N(Cc3cccc(C(=O)Nc4nc5ccccc5[nH]4)c3)[C@H](Cc3ccccc3)[C@H](O)[C@@H](O)[C@H]2Cc2ccccc2)c1`, it took 5.1 nM to reach the 90% level in test [1] (IC90).

For the compound `CCNC(=O)c1cccc(CN2C(=O)N(Cc3cccc(C(=O)NCC)c3)[C@H](Cc3ccccc3)[C@H](O)[C@@H](O)[C@H]2Cc2ccccc2)c1`, in test [1], the IC90 was found to be 138 nM. Still for that read-out and setting: the result for `N=C(NO)c1cccc(CN2C(=O)N(Cc3cccc(/C(N)=N/O)c3)[C@H](CCc3ccccc3)[C@@H](O)[C@H]2Cc2ccccc2)c1` reads 49 nM. In test [1], `O=C1N(Cc2cccc(O)c2)[C@H](Cc2ccccc2)[C@H](O)[C@@H](O)[C@@H](Cc2ccccc2)N1Cc1ccc2[nH]ncc2c1` displayed an IC90 of 36 nM. In test [2], this compound displayed a Ki of 0.045 nM. The corresponding values for `O=C1N(Cc2cccc(Cn3cncn3)c2)[C@H](Cc2ccccc2)[C@H](O)[C@@H](O)[C@@H](Cc2ccccc2)N1Cc1ccc2[nH]ncc2c1` are 35 nM and 0.054 nM. Taken in the same sequence, the figures for `O=C1N(Cc2cccc(Cn3cccn3)c2)[C@H](Cc2ccccc2)[C@H](O)[C@@H](O)[C@@H](Cc2ccccc2)N1Cc1ccc2[nH]ncc2c1` were 46 nM and 0.17 nM. The corresponding values for `O=C(Cn1nccn1)c1cccc(CN2C(=O)N(Cc3ccc4[nH]ncc4c3)[C@H](Cc3ccccc3)[C@H](O)[C@@H](O)[C@H]2Cc2ccccc2)c1` are 15 nM and 0.046 nM.

Take `O=C(Nc1ccccn1)c1cccc(CN2C(=O)N(Cc3cccc(C(=O)Nc4ccccn4)c3)[C@H](Cc3ccccc3)[C@H](O)[C@@H](O)[C@H]2Cc2ccccc2)c1`: in test [1], the concentration for an effect of 90% (IC90) amounted to 2.8 nM. The same measure, in the same setting: to `O=C(Nc1nccs1)c1cccc(CN2C(=O)N(Cc3cccc(C(=O)Nc4nccs4)c3)[C@H](Cc3ccccc3)[C@H](O)[C@@H](O)[C@H]2Cc2ccccc2)c1` belongs 4.2 nM. In turn, `Nc1cc(CN2C(=O)N(Cc3ccc4[nH]ncc4c3)[C@H](Cc3ccccc3)[C@H](O)[C@@H](O)[C@H]2Cc2ccccc2)ccc1F` yielded a concentration for an effect of 90% (IC90) in test [1] of 14 nM. The same compound gave an inhibition constant (Ki) in test [2] of 0.018 nM. The corresponding values for `CN(C)c1cccc(CN2C(=O)N(Cc3ccc4[nH]ncc4c3)[C@H](Cc3ccccc3)[C@H](O)[C@@H](O)[C@H]2Cc2ccccc2)c1` are 39 nM and 0.23 nM. In the case of `O=C1N[C@H](Cc2ccccc2)[C@H](O)[C@@H](O)[C@@H](Cc2ccccc2)N1Cc1ccc2[nH]ncc2c1`, the 90% effect level in test [1] (IC90) was put at 550 nM. On to `Nc1ccc(CN2C(=O)N(Cc3ccc4[nH]ncc4c3)[C@H](Cc3ccccc3)[C@H](O)[C@@H](O)[C@H]2Cc2ccccc2)cc1F`, for which the 90% effect concentration (IC90) in test [1] was found to be 7 nM. This compound gave a Ki in test [2] of 0.036 nM. For the compound `CNC(=O)c1cccc(CN2C(=O)N(Cc3cccc(C(=O)NC)c3)[C@H](Cc3ccccc3)[C@H](O)[C@@H](O)[C@H]2Cc2ccccc2)c1`, the IC90 in test [1] turned out to be 81 nM.

Take `NC(=O)c1cccc(CN2C(=O)N(Cc3cccc(C(N)=O)c3)[C@H](Cc3ccccc3)[C@H](O)[C@H]2CCc2ccccc2)c1`: in test [1], it took 35 nM to reach the 90% level (IC90). Same read-out and setting: the result for `O=C1N(Cc2ccc3[nH]ncc3c2)[C@H](Cc2ccccc2)[C@H](O)[C@@H](O)[C@@H](Cc2ccccc2)N1Cc1ccc2[nH]ncc2c1` reads 7 nM. `Nc1ccc(CN2C(=O)N(Cc3ccc4[nH]ncc4c3)[C@H](Cc3ccccc3)[C@H](O)[C@@H](O)[C@H]2Cc2ccccc2)cc1-n1nccn1`: the 90% effect level in test [1] (IC90) was put at 12 nM. In test [2], this compound had a Ki of 0.059 nM. The corresponding values for `O=C1N(Cc2cccc(CCO)c2)[C@H](Cc2ccccc2)[C@H](O)[C@@H](O)[C@@H](Cc2ccccc2)N1Cc1ccc2[nH]ncc2c1` are 17 nM and 0.05 nM. The corresponding values for `COC(=O)Cc1cccc(CN2C(=O)N(Cc3ccc4[nH]ncc4c3)[C@H](Cc3ccccc3)[C@H](O)[C@@H](O)[C@H]2Cc2ccccc2)c1` are 32 nM and 0.11 nM.

`O=C1N(Cc2ccc3[nH]ncc3c2)[C@H](CCc2ccccc2)[C@@H](O)[C@@H](Cc2ccccc2)N1Cc1ccc2[nH]ncc2c1`: the concentration for an effect of 90% (IC90) in test [1] worked out at 6 nM. Moreover, in test [2], the Ki was found to be 0.023 nM. The corresponding values for `O=C(Nc1ccccn1)c1cccc(CN2C(=O)N(Cc3ccc4[nH]ncc4c3)[C@H](Cc3ccccc3)[C@H](O)[C@@H](O)[C@H]2Cc2ccccc2)c1` are 5 nM and 0.051 nM. For `O=C(Cc1cccs1)c1cccc(CN2C(=O)N(Cc3ccc4[nH]ncc4c3)[C@H](Cc3ccccc3)[C@H](O)[C@@H](O)[C@H]2Cc2ccccc2)c1`, in test [1], the 90% effect concentration (IC90) is 18 nM. The compound also displayed a Ki in test [2] of 0.23 nM.

Turning to `Cc1ccc(CN2C(=O)N(Cc3ccc4[nH]ncc4c3)[C@H](Cc3ccccc3)[C@H](O)[C@@H](O)[C@H]2Cc2ccccc2)cc1N`, the IC90 in test [1] was determined as 15 nM. The compound also came in with an inhibitory constant (Ki) in test [2] of 0.05 nM. The corresponding values for `O=C(Cn1cccn1)c1cccc(CN2C(=O)N(Cc3ccc4[nH]ncc4c3)[C@H](Cc3ccccc3)[C@H](O)[C@@H](O)[C@H]2Cc2ccccc2)c1` are 15 nM and 0.063 nM. Taken in the same sequence, the figures for `O=C1N(Cc2cccc(Cn3ccnn3)c2)[C@H](Cc2ccccc2)[C@H](O)[C@@H](O)[C@@H](Cc2ccccc2)N1Cc1ccc2[nH]ncc2c1` were 30 nM and 0.11 nM. Taken in the same sequence, the figures for `Nc1ccc(CN2C(=O)N(Cc3ccc4[nH]ncc4c3)[C@H](Cc3ccccc3)[C@H](O)[C@@H](O)[C@H]2Cc2ccccc2)cc1-n1ccnn1` were 38 nM and 0.034 nM. For `O=C1N(Cc2ccc(F)c(NCc3nc4ccccc4[nH]3)c2)[C@H](Cc2ccccc2)[C@H](O)[C@@H](O)[C@@H](Cc2ccccc2)N1Cc1ccc2[nH]ncc2c1`, the 90% effect concentration (IC90) in test [1] was determined as 30 nM. In test [2], this compound came in with an inhibitory constant (Ki) of 0.028 nM.

`O=C1N(Cc2cccc(Cn3nccn3)c2)[C@H](Cc2ccccc2)[C@H](O)[C@@H](O)[C@@H](Cc2ccccc2)N1Cc1ccc2[nH]ncc2c1` came in with an IC90 in test [1] of 32 nM. In test [2], the inhibitory constant (Ki) stood at 0.081 nM.

`NC(=O)c1cccc(CN2C(=O)N(Cc3cccc(C(N)=O)c3)[C@H](Cc3ccccc3)[C@H](O)[C@@H](O)[C@H]2Cc2ccccc2)c1`: in test [1], the IC90 came out at 709 nM. In the case of `O=C(Cn1ccnn1)c1cccc(CN2C(=O)N(Cc3ccc4[nH]ncc4c3)[C@H](Cc3ccccc3)[C@H](O)[C@@H](O)[C@H]2Cc2ccccc2)c1`, the 90% effect level in test [1] (IC90) was put at 30 nM. The affinity in test [2] corresponds to a Ki of 0.021 nM. `O=C1N(Cc2ccc3ccccc3c2)[C@H](Cc2ccccc2)[C@H](O)[C@@H](O)[C@@H](Cc2ccccc2)N1Cc1ccc2ccccc2c1` gave a concentration for an effect of 90% (IC90) in test [1] of 3900 nM. In test [1], `O=C(O)c1cccc(CN2C(=O)N(Cc3ccc4[nH]ncc4c3)[C@H](Cc3ccccc3)[C@H](O)[C@@H](O)[C@H]2Cc2ccccc2)c1` yielded an IC90 of 750 nM. In test [2], this compound gave an inhibitory constant (Ki) of 0.049 nM. The corresponding values for `Cc1cccc(NC(=O)c2cccc(CN3C(=O)N(Cc4ccc5[nH]ncc5c4)[C@H](Cc4ccccc4)[C@H](O)[C@@H](O)[C@H]3Cc3ccccc3)c2)n1` are 3 nM and 0.04 nM.

The values are drawn from ChEMBL document CHEMBL1131003, “Nonsymmetric P2/P2' cyclic urea HIV protease inhibitors. Structure-activity relationship, bioavailability, and resistance profile of monoindazole-substituted P2 analogues” (J Med Chem, 1998).
